Converted amounts (≈) assume the structure as drawn. The source made the active and inactive calls. The rule behind the calls is not given here.
Experiments:
Pseudomonas aeruginosa = experiment: Antibacterial activity against Pseudomonas aeruginosa assessed as bacterial growth inhibition after 24 hrs by CLSI protocol based broth microdilution assay; type: functional
Escherichia coli = experiment: Antibacterial activity against Escherichia coli assessed as bacterial growth inhibition after 24 hrs by CLSI protocol based broth microdilution assay; type: functional
Candida tropicalis = experiment: Antifungal activity against Candida tropicalis assessed as fungal growth inhibition after 24 hrs by CLSI protocol based broth microdilution assay; type: functional
Candida albicans = experiment: Antifungal activity against Candida albicans assessed as fungal growth inhibition after 24 hrs by CLSI protocol based broth microdilution assay; type: functional
Staphylococcus aureus [1] = experiment: Inhibition of Staphylococcus aureus ATCC 6538 fabI expressed in Escherichia coli BL21 (DE3) assessed as oxidation of NADPH to NADP+ using trans-2-octenoyl CoA as substrate incubated for 2 hrs in presence of NADPH by spectrophotometric analysis
Staphylococcus aureus [2] = experiment: Antibiofilm activity against methicillin-resistant Staphylococcus aureus ATCC 43300 assessed as reduction in biofilm biomass at 0.5 to 4 mg/L after 24 hrs by MTT assay; type: functional, organism-based; conditions: dose mg/L 0.5-4, time 24.0 hrs
Method in brief: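 Biofilm growth of MRSA ATCC 43300 measured in the presence of compound in cultivation plates, with a DMSO control. Significance of control vs treated is given at p < 0.05, 0.01 and 0.001.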

Enterococcus faecium = experiment: Antibacterial activity against Enterococcus faecium assessed as bacterial growth inhibition after 24 hrs by CLSI protocol based broth microdilution assay; type: functional
Staphylococcus aureus [3] = experiment: Antibacterial activity against Staphylococcus aureus assessed as bacterial growth inhibition after 24 hrs by CLSI protocol based broth microdilution assay; type: functional
Bacillus cereus = experiment: Antibacterial activity against Bacillus cereus assessed as bacterial growth inhibition after 24 hrs by CLSI protocol based broth microdilution assay; type: functional
Staphylococcus aureus [4] = experiment: Antibacterial activity against methicillin-resistant Staphylococcus aureus assessed as bacterial growth inhibition after 24 hrs by CLSI protocol based broth microdilution assay; type: functional

| SMILES | MIC (Pseudomonas aeruginosa) | MIC (Escherichia coli) | MIC (Candida tropicalis) | MIC (Candida albicans) | inhibition (Staphylococcus aureus [1]) | Activity (Staphylococcus aureus [2]) | MIC (Enterococcus faecium) | MIC (Staphylococcus aureus [3]) | MIC (Bacillus cereus) | Activity (Staphylococcus aureus [4]) | Activity (Staphylococcus aureus [3]) | MIC (Staphylococcus aureus [4]) |
| --- | --- | --- | --- | --- | --- | --- | --- | --- | --- | --- | --- | --- |
| Oc1ccc(NCc2cc(Br)cc(Br)c2O)cc1 | ≥ 64 µg/mL | ≥ 64 µg/mL | ≥ 64 µg/mL | ≥ 64 µg/mL |  |  |  |  |  |  |  |  |
| Oc1ccc(Br)cc1/C=N\c1cccc(OC(F)(F)F)c1 | ≥ 64 µg/mL | ≥ 64 µg/mL | ≥ 64 µg/mL | ≥ 64 µg/mL |  |  |  |  |  |  |  |  |
| Oc1c(Br)cc(Cl)cc1CNc1cccc(C(F)(F)F)c1 | ≥ 64 µg/mL | ≥ 64 µg/mL | ≥ 64 µg/mL | ≥ 64 µg/mL | Active | Active | ≤ 2 µg/mL | ≤ 2 µg/mL | ≤ 2 µg/mL |  |  |  |
| Oc1cc(Cl)ccc1Oc1ccc(Cl)cc1Cl [TRICLOSAN] | ≥ 64 µg/mL | ≥ 64 µg/mL | ≥ 64 µg/mL | ≥ 64 µg/mL |  |  |  |  |  |  |  |  |
| CC1COc2c(N3CCN(C)CC3)c(F)cc3c(=O)c(C(=O)O)cn1c23 (configuration not stated) [OFLOXACIN] | ≥ 64 µg/mL | ≥ 64 µg/mL | ≥ 64 µg/mL | ≥ 64 µg/mL |  |  |  |  |  |  |  |  |
| Oc1ccc(Br)cc1/C=N\c1cc(C(F)(F)F)ccc1F | ≥ 64 µg/mL | ≥ 64 µg/mL | ≥ 64 µg/mL | ≥ 64 µg/mL |  |  |  |  |  |  |  |  |
| C[C@@H]1[C@H](O)[C@@H](C)/C=C/C=C/C=C/C=C/C=C/C=C/C=C/[C@H](O[C@@H]2O[C@H](C)[C@@H](O)[C@H](N)[C@@H]2O)C[C@@H]2O[C@](O)(C[C@@H](O)C[C@@H](O)[C@H](O)CC[C@@H](O)C[C@@H](O)CC(=O)O[C@H]1C)C[C@H](O)[C@H]2C(=O)O [AMPHOTERICIN B] | ≥ 64 µg/mL | ≥ 64 µg/mL | ≥ 64 µg/mL | ≥ 64 µg/mL |  |  |  |  |  |  |  |  |
| Oc1c(Br)cc(Br)cc1/C=N\c1cc(C(F)(F)F)ccc1Cl | ≥ 64 µg/mL | ≥ 64 µg/mL | ≥ 64 µg/mL | ≥ 64 µg/mL |  |  |  |  |  | inactive | inactive |  |
| Oc1c(Br)cc(Cl)cc1CNCCc1ccc(Br)cc1 | ≥ 64 µg/mL | ≥ 64 µg/mL | ≥ 64 µg/mL | ≥ 64 µg/mL |  |  |  |  |  |  |  |  |
| CN(C)[C@@H]1C(O)=C(C(N)=O)C(=O)[C@@]2(O)C(O)=C3C(=O)c4c(O)cccc4[C@@](C)(O)[C@H]3C[C@@H]12 [TETRACYCLINE] | ≥ 64 µg/mL | ≥ 64 µg/mL | ≥ 64 µg/mL | ≥ 64 µg/mL |  |  |  |  |  |  |  |  |
| Oc1c(Br)cc(Cl)cc1/C=N\CCc1ccc(F)cc1 | ≥ 64 µg/mL | ≥ 64 µg/mL | ≥ 64 µg/mL | ≥ 64 µg/mL |  |  |  |  |  |  |  |  |
| Oc1c(Cl)cc(Cl)cc1CNc1cc(C(F)(F)F)ccc1Cl | ≥ 64 µg/mL | ≥ 64 µg/mL | ≥ 64 µg/mL | ≥ 64 µg/mL | Active | Active | ≤ 2 µg/mL | ≤ 2 µg/mL | ≤ 2 µg/mL |  |  |  |
| Oc1ccc(Cl)cc1/C=N\c1ccc(OC(F)(F)F)cc1 | ≥ 64 µg/mL | ≥ 64 µg/mL | ≥ 64 µg/mL | ≥ 64 µg/mL |  |  |  |  |  |  |  |  |
| Oc1c(Br)cc(Cl)cc1/C=N\CCc1ccc(Br)cc1 | ≥ 64 µg/mL | ≥ 64 µg/mL | ≥ 64 µg/mL | ≥ 64 µg/mL |  |  |  |  |  |  |  |  |
| Oc1cccc(/N=C\c2cc(Cl)cc(Br)c2O)c1 | ≥ 64 µg/mL | ≥ 64 µg/mL | ≥ 64 µg/mL | ≥ 64 µg/mL |  |  |  |  |  |  |  |  |
| Oc1ccc(/N=C\c2cc(Br)cc(Br)c2O)cc1 | ≥ 64 µg/mL | ≥ 64 µg/mL | ≥ 64 µg/mL | ≥ 64 µg/mL |  |  |  |  |  | inactive | inactive |  |
| Oc1ccc(Br)cc1CNc1cc(C(F)(F)F)ccc1F | ≥ 64 µg/mL | ≥ 64 µg/mL | ≥ 64 µg/mL | ≥ 64 µg/mL |  |  |  | 16 µg/mL (≈ 43.9 µM) |  |  |  | 16 µg/mL (≈ 43.9 µM) |
| Oc1c(Br)cc(Br)cc1/C=N\c1cc(C(F)(F)F)ccc1F | ≥ 64 µg/mL | ≥ 64 µg/mL | ≥ 64 µg/mL | ≥ 64 µg/mL |  |  |  |  |  | inactive | inactive |  |

| SMILES | MIC (Pseudomonas aeruginosa) | MIC (Escherichia coli) | MIC (Candida tropicalis) | MIC (Candida albicans) | inhibition (Staphylococcus aureus [1]) | Activity (Staphylococcus aureus [2]) | MIC (Enterococcus faecium) | MIC (Staphylococcus aureus [3]) | MIC (Bacillus cereus) | Activity (Staphylococcus aureus [4]) | Activity (Staphylococcus aureus [3]) | MIC (Staphylococcus aureus [4]) |
| --- | --- | --- | --- | --- | --- | --- | --- | --- | --- | --- | --- | --- |
| Oc1c(Br)cc(Cl)cc1/C=N\c1cccc(C(F)(F)F)c1 | ≥ 64 µg/mL | ≥ 64 µg/mL | ≥ 64 µg/mL | ≥ 64 µg/mL |  |  |  |  |  |  |  |  |
| Oc1ccc(Br)cc1/C=N\c1cc(C(F)(F)F)ccc1Cl | ≥ 64 µg/mL | ≥ 64 µg/mL | ≥ 64 µg/mL | ≥ 64 µg/mL |  |  |  |  |  |  |  |  |
| Oc1c(Br)cc(Br)cc1CNc1cc(C(F)(F)F)ccc1F | ≥ 64 µg/mL | ≥ 64 µg/mL | ≥ 64 µg/mL | ≥ 64 µg/mL |  |  |  | 4 µg/mL (≈ 9.03 µM) |  |  |  | 4 µg/mL (≈ 9.03 µM) |
| Oc1c(Br)cc(Cl)cc1CNCCc1ccc(F)cc1 | ≥ 64 µg/mL | ≥ 64 µg/mL | ≥ 64 µg/mL | ≥ 64 µg/mL |  |  |  |  |  |  |  |  |
| Oc1ccc(Cl)cc1/C=N\c1cc(C(F)(F)F)ccc1Cl | ≥ 64 µg/mL | ≥ 64 µg/mL | ≥ 64 µg/mL | ≥ 64 µg/mL |  |  |  |  |  |  |  |  |
| Oc1ccc(Cl)cc1CNc1ccc(OC(F)(F)F)cc1 | ≥ 64 µg/mL | ≥ 64 µg/mL | ≥ 64 µg/mL | ≥ 64 µg/mL |  |  |  |  |  |  |  |  |
| Oc1c(Br)cc(Cl)cc1/C=N\c1cc(C(F)(F)F)ccc1Cl | ≥ 64 µg/mL | ≥ 64 µg/mL | ≥ 64 µg/mL | ≥ 64 µg/mL |  |  |  |  |  |  |  |  |
| Oc1ccc(Br)cc1CNc1cccc(OC(F)(F)F)c1 | ≥ 64 µg/mL | ≥ 64 µg/mL | ≥ 64 µg/mL | ≥ 64 µg/mL |  |  |  |  |  |  |  |  |
| Oc1c(Br)cc(Br)cc1CNc1cc(C(F)(F)F)ccc1Cl | ≥ 64 µg/mL | ≥ 64 µg/mL | ≥ 64 µg/mL | ≥ 64 µg/mL | Active | Active | ≤ 2 µg/mL | 1 µg/mL (≈ 2.18 µM) | ≤ 2 µg/mL |  |  | 1 µg/mL (≈ 2.18 µM) |
| Oc1c(Br)cc(Br)cc1CNc1cccc(C(F)(F)F)c1 | ≥ 64 µg/mL | ≥ 64 µg/mL | ≥ 64 µg/mL | ≥ 64 µg/mL | Active | Active | ≤ 2 µg/mL | ≤ 2 µg/mL | ≤ 2 µg/mL |  |  |  |
| Oc1c(Cl)cc(Cl)cc1/C=N\c1cc(C(F)(F)F)ccc1Cl | ≥ 64 µg/mL | ≥ 64 µg/mL | ≥ 64 µg/mL | ≥ 64 µg/mL |  |  |  |  |  |  |  |  |
| Oc1ccc(Br)cc1CNc1cc(C(F)(F)F)ccc1Cl | ≥ 64 µg/mL | ≥ 64 µg/mL | ≥ 64 µg/mL | ≥ 64 µg/mL | Active | Active | ≤ 2 µg/mL | 2 µg/mL (≈ 5.25 µM) | ≤ 2 µg/mL |  |  | 1 µg/mL (≈ 2.63 µM) |
| Oc1cccc(NCc2cc(Cl)cc(Br)c2O)c1 | ≥ 64 µg/mL | ≥ 64 µg/mL | ≥ 64 µg/mL | ≥ 64 µg/mL |  |  |  |  |  |  |  |  |
| Oc1ccc(Cl)cc1CNc1cc(C(F)(F)F)ccc1F | ≥ 64 µg/mL | ≥ 64 µg/mL | ≥ 64 µg/mL | ≥ 64 µg/mL |  |  |  | 4 µg/mL (≈ 12.5 µM) |  |  |  | 32 µg/mL (≈ 100 µM) |
| Oc1ccc(Cl)cc1CNc1cc(C(F)(F)F)ccc1Cl | ≥ 64 µg/mL | ≥ 64 µg/mL | ≥ 64 µg/mL | ≥ 64 µg/mL | Active | Active | ≤ 2 µg/mL | 1 µg/mL (≈ 2.97 µM) | ≤ 2 µg/mL |  |  | 1 µg/mL (≈ 2.97 µM) |
| Oc1ccc(Cl)cc1/C=N\c1cc(C(F)(F)F)ccc1F | ≥ 64 µg/mL | ≥ 64 µg/mL | ≥ 64 µg/mL | ≥ 64 µg/mL |  |  |  |  |  |  |  |  |
| Oc1c(Br)cc(Br)cc1/C=N\c1cccc(C(F)(F)F)c1 | ≥ 64 µg/mL | ≥ 64 µg/mL | ≥ 64 µg/mL | ≥ 64 µg/mL |  |  |  |  |  | inactive | inactive |  |

Source: ChEMBL document CHEMBL4665639, “N-Benzylanilines as Fatty Acid Synthesis Inhibitors against Biofilm-related Methicillin-resistant Staphylococcus aureus” (ACS Med Chem Lett, 2019)
